# G6PDH counter – inhibits Leuconostoc G6PDH, flagging false hits in G6PDH-based assays; Purified L. mesenteroides G6PDH, diaphorase/resazurin coupled fluorescence, 45 min; inhibition, % at 5 µM; hit rate 0.12% among 200,000; AID 1020
# Diaphorase act – counter-screen for diaphorase-based assays: diaphorase activators and chemical reducers | hit rate 0.005% among 190,000 | Diaphorase/resazurin coupled assay, resorufin fluorescence, 16 min; active compounds read high; 1 = vehicle wells, 0 = NADH-free wells | AID 1229 | activation factor at 20 µM;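 active means diaphorase activity raised at least twofold by the compound at 20 µM; inactive means activation factor below 2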
#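 Material: Purified diaphorase enzyme from Clostridium kluyveri | Buffer or medium: 50 mM HEPES pH 7.4 with 4.542 mM MgCl2, 0.005% Tween 20 | Times: 16 min enzyme reaction, ambient temperature | Signal: Red resorufin fluorescence at 544/590 nm excitation/emission | Measure: Increased resorufin signal from activators or reducing compounds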
# WT yeast gro inh – growth inhibition of WT yeast, mitochondrial fusion screen; AID 1362; inhibition, % at 10 µM; hit rate 2.1% among 190,000; mitochondrial fusion phenotypic screen, WT strain; in the data active means inhibition above about 58%; tested in S. cerevisiae
# Lmaj promast – Leishmania major promastigote growth inhibition | hit rate 9% among 200,000 | AID 1063 | Leishmania major promastigotes, resazurin fluorescence viability | inhibition, % at 10 µM;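 further: promastigotes grown with compound for 44 hours at 28 °C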
# Diaph inh CS – inhibits diaphorase or chemically oxidizes, flagging diaphorase assay artifacts | diaphorase resazurin-to-resorufin fluorescence, NADH, 16 min; bacterial (C. kluyveri) enzyme, not human | inhibition, % at 20 µM | hit rate 0.69% among 190,000 | AID 1217;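 active means primary screen inhibition at 20 µM above a set limit, cut at about 50% in these data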;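 further: plate controls were DMSO with full reaction for no effect and wells lacking NADH for full effect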
#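 controls = No-NADH positive control and DMSO neutral control | system = Clostridium kluyveri diaphorase enzyme | timing = reaction incubation of 16 min at room temperature | signal = resorufin fluorescence 544/590 nm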
# Starred values were filed as active, the others as inactive; . = no result shown. An excerpt weighted towards active compounds, which were near 11% of everything screened. Unless noted, no stated cut-off is given here; in the data, active means inhibition above about 50%; inactive means the rest.
SMILES,G6PDH counter,Diaphorase act,WT yeast gro inh,Lmaj promast,Diaph inh CS
S=C(N/N=C1\CCc2ccccc21)NC1CCCCC1,1,0.8,70*,6,19
Cc1cccc(C(=O)NNC2=C(C(=O)C(F)(F)F)CCC2)c1O,-3,0.7,6,24,30
O=C1CCCN1CCCN=c1c([N+](=O)[O-])nn(-c2ccc(Cl)cc2)n1O,5,1,-4,73*,1
O=C(NNC1CC(=O)N(c2ccc(Cl)cc2)C1=O)c1ccco1 (configuration not stated),6,1,-8,-5,3
CCCCCc1ccc(CC(=O)Nn2c(C)nc3ccccc3c2=O)cc1,6,0.9,56,-3,12
O=C(NCc1ccco1)c1cc([N+](=O)[O-])cc([N+](=O)[O-])c1,15,0.9,-4,58*,10
O=[N+]([O-])c1ccc(NCCNS(=O)(=O)c2ccccc2)cc1,3,0.9,-6,-1,12
COc1ccc(S(=O)(=O)N(C)CC(=O)N2CCN(Cc3ccccc3)CC2)cc1C,6,0.8,7,17,16
c1ccc(C(c2nnnn2Cc2ccco2)N2CCN(c3nc4ccccc4s3)CC2)cc1 (configuration not stated),6,0.9,22,98*,10
CN(C)S(=O)(=O)c1cccc(NS(=O)(=O)c2ccc(Cl)s2)c1,-1,0.9,8,-1,15
CCN(CC)c1ccc2c(c1)CCCN2,35,0.4,2,32,59*
CCc1ccc2c(c1)cc(C)c1nnc(SCC(=O)Nc3cc(OC)c(OC)cc3C(=O)O)n12,22,0.5,7,-6,45
Cn1c(=O)c(C(=O)CN2CCCCCC2)c(N)n(Cc2ccccc2)c1=O,-1,1.1,-5,13,-11
O=C(Cn1c(=O)n(Cc2ccco2)c(=O)c2c3c(sc21)CCCCC3)c1ccccc1,7,0.7,-5,13,29
O=C(Nc1ccc(Cl)cc1)N1CCCN(Cc2ccccc2F)C1,8,0.7,8,57*,32
Cc1coc2cc3oc(=O)c4c(c3cc12)CCC4,14,0.9,-8,-5,11
COc1ccc(CCNC(=O)CSc2nc3[nH]ncc3c(=O)n2-c2ccccc2OC)cc1OC,4,1,-3,-2,-1
CN1CC(=O)NC1=NC(=O)c1ccc(Cl)c(S(=O)(=O)N2CCCCCC2)c1,4,0.8,-5,30,17
CCOC(=O)c1c(C)oc2c1c1c(c3ccccc32)OCN(Cc2cccnc2)C1,13,0.5,-1,6,53*
CCN=c1scc(C)n1/N=C/c1cc(Br)c(O)c(Br)c1,-5,0.8,13,2,25
CCn1c(NC(=O)c2cccs2)c(-c2cccs2)c(=O)c2ccccc21,6,0.9,-32,-2,11
Clc1ccc(CN=C(Nc2ccccc2)NC2CCCCC2)cc1,0,0.9,-1,95*,9
Cc1nnn(C23CC4CC(CC(CC(=O)Nc5cccc(F)c5)(C4)C2)C3)n1,5,0.8,9,15,15
CCOC(=O)C1(Cc2ccccc2C(F)(F)F)CCN(CC2CC2)CC1,-2,0.9,16,57*,8
Cc1cccc2cc(COC(=O)C(C)C)c(=O)[nH]c12,5,0.9,-44,-2,8
SMILES,G6PDH counter,Diaphorase act,WT yeast gro inh,Lmaj promast,Diaph inh CS
S=C(NCCSCc1c(Cl)cccc1Cl)Nc1ccccc1,6,0.7,82*,17,28
COc1cnc(-c2ccccc2)nc1Oc1cccc(C)c1,1,0.8,5,1,24
Cc1ccc(Cl)cc1NC(=S)N(CCCN1CCN(C)CC1)Cc1cccs1,0,0.9,-7,54*,8
COc1ccc(C(c2nnnn2C2CCCC2)N2CCC(C)CC2)cc1 (configuration not stated),3,0.8,2,90*,16
Cc1cc(O)c(/C=N/c2ccccn2)c(=O)o1,0,0.9,5,-1,11
O=C(NCCNC1CCC(c2ccccc2)CC1)c1ccc(F)cc1 (configuration not stated),13,1.2,22,94*,-15
CN1CCN(c2ccc(Cl)cc2NS(=O)(=O)c2ccccc2Cl)CC1,0,0.9,.,100*,6
CCOc1ccccc1NC(=O)c1c(NC(=O)CNCc2ccco2)sc2c1CCC2,9,0.8,-5,.,17
CCCCn1[nH]c(-c2ccccc2)cc1=O,19,1,-18,-5,2
CCC(CC)c1nnc(NC(=O)c2ccc3ccccc3n2)s1,-4,0.8,61*,78*,20
Cn1c(NC(=O)C[n+]2cc(-c3ccc(Cl)c(Cl)c3)n3c2CCC3)cc(=O)n(C)c1=O,6,0.9,7,88*,7
O=c1/c(=C/c2ccc(O)c([N+](=O)[O-])c2)sc2nc3ccccc3n12,1,-0.1,11,12,113*
CC1CCN(C(=O)C2CCN(C(=O)c3cc4sccc4n3Cc3ccc(F)cc3)CC2)CC1,4,0.8,52,67*,25
CC[C@@H]1C=C(C)C[C@H](C)C[C@H](OC)[C@H]2O[C@@](O)(C(=O)C(=O)N3CCCC[C@H]3C(=O)O[C@H](/C(C)=C/[C@@H]3CC[C@@H](O)[C@H](OC)C3)[C@H](C)[C@@H](O)CC1=O)[C@H](C)C[C@@H]2OC,4,0.9,31,90*,14
CC(C)CC(NC(=O)c1ccc(Cl)cc1)C(=O)OCC(=O)c1ccc2c(c1)NC(=O)CO2 (configuration not stated),-2,0.9,-6,64*,11
O=C(COC(=O)Cc1c(Cl)cccc1Cl)NCCC1=CCCCC1,24,0.9,0,2,11
Cc1ccc(S(=O)(=O)N(C)C)cc1NC(=S)Nc1ccc2[nH]c(=O)[nH]c2c1,5,0.9,-17,-2,9
CCOC(=O)c1ccc(S(=O)(=O)N2CCN(C(=O)c3nn(C)c(=O)c4ccccc34)CC2)cc1,7,1,5,-1,0
S=C(Nc1ccccn1)c1ccccn1,8,0.9,35,98*,7
COc1ccc(C(=O)N2CCC(C(=O)Nc3ccc4c(c3)OCO4)CC2)cc1,8,0.9,1,52*,6
N#CC1=C2N=C(N)c3ccccc3N2C2=C(C(=O)CCC2)C1c1cccc(Cl)c1 (configuration not stated),9,0.8,9,81*,21
CN(C)CCCNC(=O)/C(=C\c1ccc(-c2cccc([N+](=O)[O-])c2)o1)NC(=O)c1ccccc1,24,0.9,-9,0,8
COCCn1c(SCC(=O)Nc2ccc3c(c2)OCCO3)nnc1-c1c[nH]c2ccccc12,16,0.9,-6,-2,7
Fc1ccc(NC(=S)Nc2cc(Cl)ccc2Cl)cc1,1,1,-37,6,5
Cc1cc(Nc2cccc([N+](=O)[O-])c2)c2ccccc2n1,5,1,-2,45,0
CN(CC(=O)Nc1ccc(Cl)c(Cl)c1)C(=O)C12CC3CC(CC(C3)C1)C2,11,0.8,76*,92*,17
O=C(c1ccc(S(=O)(=O)N2CCCCCC2)cc1)N1CCC(CN2C(=O)c3cccc4cccc(c34)C2=O)CC1,-2,0.9,34,80*,11
